Laboratory results as given in ChEMBL document CHEMBL1145831 (J Med Chem, 2003).

Key:
CCRF-CEM = experiment: In vitro growth inhibitory activity in the human CCRF-CEM leukemia cell line.; format: functional, cell-based
In short: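 CCRF-CEM human leukemia cells in log phase, 4.8 × 10⁴ cells per 2 mL well. Medium was RPMI-1640 with 10% dialyzed FBS and 25 mM HEPES. Compounds were serially diluted 1:3 in DMSO and added to duplicate wells, with DMSO-only controls, at 0.5% final DMSO. Cells were exposed 72 h at 37 °C in humidified 5% CO₂, then counted. IC50 in nM.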

Mus musculus [1] = experiment: In vivo antitumor activity against murine pancreatic adenocarcinoma and measured as number of deaths on a schedule of 3-9 days and at a total dose of 42 mg/kg; format: ADME, organism-based; parameters: dose 42 mg/kg
In short: (§1)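 Mice bearing drug-sensitive murine pancreatic adenocarcinoma Panc-03 were dosed on the listed days at the listed total doses. Dosing solutions were made in water from stock solutions and injected within 20 min. Chlorohydrin solutions were acidified with 0.05% citric acid. Tolerance was recorded as body weight loss and number of deaths.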

Mus musculus [2] = experiment: In vivo antitumor activity against murine pancreatic adenocarcinoma and measured as % weight loss on a schedule of 3-10 days and at a total dose of 32 mg/kg; format: functional; in short: as §1
Mus musculus [3] = experiment: Ratio of the median tumor weight in the treatment group over the median tumor weight in the control group on a schedule of 3-10 days and at a total dose of 32 mg/kg; format: functional
In short: (§2)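 Panc-03 murine pancreatic adenocarcinoma in mice, with injectable solutions prepared in water from stock and given within 20 min; chlorohydrins were acidified with 0.05% citric acid. %T/C is median tumor weight of the treated group over that of the control group × 100, calculated when control median tumor weight reaches 1 g. T/C ≤ 42% is taken as significant activity.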

Mus musculus [4] = experiment: Ratio of the median tumor weight in the treatment group over the median tumor weight in the control group on a schedule of 3-9 days and at a total dose of 42 mg/kg; format: functional; in short: as §2
Mus musculus [5] = experiment: In vivo antitumor activity against murine pancreatic adenocarcinoma and measured as number of deaths on a schedule of 3-10 days and at a total dose of 32 mg/kg; format: ADME, organism-based; parameters: dose 32 mg/kg; in short: as §1
Mus musculus [6] = experiment: In vivo antitumor activity against murine pancreatic adenocarcinoma and measured as % weight loss on a schedule of 3-9 days and at a total dose of 42 mg/kg; format: functional; in short: as §1
Mus musculus [7] = experiment: In vivo antitumor activity against murine pancreatic adenocarcinoma and measured as % weight loss on a schedule of 3,4,6 days and at a total dose of 12 mg/kg; format: functional; in short: as §1
Mus musculus [8] = experiment: In vivo antitumor activity against murine pancreatic adenocarcinoma and measured as % weight loss on a schedule of 3,4,6,10 days and at a total dose of 3.5 mg/kg; format: functional; in short: as §1
Mus musculus [9] = experiment: In vivo antitumor activity against murine pancreatic adenocarcinoma and measured as % weight loss on a schedule of 3,4,6 days and at a total dose of 6 mg/kg; format: functional; in short: as §1
Mus musculus [10] = experiment: In vivo antitumor activity against murine pancreatic adenocarcinoma and measured as number of deaths on a schedule of 3,4,6 days and at a total dose of 12 mg/kg; format: ADME, organism-based; parameters: dose 12 mg/kg; conditions: 144 h; in short: as §1
Mus musculus [11] = experiment: Ratio of the median tumor weight in the treatment group over the median tumor weight in the control group on a schedule of 3,4,6,10 days and at a total dose of 3.5 mg/kg; format: functional; in short: as §2
Mus musculus [12] = experiment: In vivo antitumor activity against murine pancreatic adenocarcinoma and measured as number of deaths on a schedule of 3,4,6 days and at a total dose of 6 mg/kg; format: ADME, organism-based; parameters: dose 6 mg/kg; conditions: 144 h; in short: as §1
Mus musculus [13] = experiment: In vivo antitumor activity against murine pancreatic adenocarcinoma and measured as number of deaths on a schedule of 3,4,6,10 days and at a total dose of 3.5 mg/kg; format: ADME, organism-based; parameters: dose 3.5 mg/kg; conditions: 240 h; in short: as §1
Mus musculus [14] = experiment: Ratio of the median tumor weight in the treatment group over the median tumor weight in the control group on a schedule of 3,8days and at a total dose of 16 mg/kg; format: functional
In short: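 Mice bearing the drug-sensitive murine pancreatic adenocarcinoma Panc-03. Dosing solutions were made in water from stock solutions and injected within 20 min of preparation; chlorohydrins were acidified with 0.05% citric acid. T/C (%) = median tumor weight of the treated group ÷ median tumor weight of controls × 100, calculated when control median tumor weight reached 1 g.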

Mus musculus [15] = experiment: In vivo antitumor activity against murine pancreatic adenocarcinoma and measured as % weight loss on a schedule of 3,8days and at a total dose of 16 mg/kg; format: functional
In short: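 Body weight loss was tracked in mice implanted with the Panc-03 murine pancreatic adenocarcinoma. Injections were given within 20 min of aqueous preparation from stock solutions, with chlorohydrins acidified using 0.05% citric acid.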

Mus musculus [16] = experiment: In vivo antitumor activity against murine pancreatic adenocarcinoma and measured as number of deaths on a schedule of 3,8days and at a total dose of 16 mg/kg; format: ADME, organism-based; parameters: dose 16 mg/kg; conditions: 192 h; in short: as §1
Mus musculus [17] = experiment: Log cell kill of tumor bearing mice on a schedule of 3,8days and at a total dose of 16 mg/kg; format: functional, organism-based; parameters: dose 16 mg/kg
In short: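 Panc-03 murine pancreatic adenocarcinoma in mice. Aqueous dosing solutions were prepared from stocks and injected within 20 min; chlorohydrins were acidified with 0.05% citric acid. Log cell kill was calculated from tumor growth delay, the difference in days between treated and control animals to reach 1000 mg tumor weight.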

COc1ccc(C[C@H]2NC(=O)/C=C/C[C@@H]([C@H](C)[C@H]3O[C@@H]3c3ccc(CC(=O)O)cc3)OC(=O)[C@H](CC(C)C)OC(=O)C(C)(C)CNC2=O)cc1Cl
IC50 (CCRF-CEM): 0.79 nM

CCN(CC)Cc1ccc([C@H](Cl)[C@H](O)[C@@H](C)[C@@H]2C/C=C/C(=O)N[C@H](Cc3ccc(OC)c(Cl)c3)C(=O)NCC(C)(C)C(=O)O[C@@H](CC(C)C)C(=O)O2)cc1
IC50 (CCRF-CEM): 0.005 nM

COc1ccc(C[C@H]2NC(=O)/C=C/C[C@@H]([C@H](C)[C@H]3O[C@@H]3c3cccc(C)c3)OC(=O)[C@H](CC(C)C)OC(=O)C(C)(C)CNC2=O)cc1Cl
IC50 (CCRF-CEM): 0.15 nM

COc1ccc(C[C@H]2NC(=O)/C=C/C[C@@H]([C@H](C)[C@H]3O[C@@H]3c3ccccc3)OC(=O)[C@H](CC(C)C)OC(=O)C(C)(C)CNC2=O)cc1Cl [CRYPTOPHYCIN 52]
Death (Mus musculus [1]): 3
Weight loss (Mus musculus [2]): 1.6%
T/C (Mus musculus [3]): 3%
T/C (Mus musculus [4]): 1%
IC50 (CCRF-CEM): 0.022 nM
Death (Mus musculus [5]): 0
Weight loss (Mus musculus [6]): -9.6%

COc1ccc(C[C@H]2NC(=O)/C=C/C[C@@H]([C@H](C)[C@H]3O[C@@H]3c3ccc(CO)cc3)OC(=O)[C@H](CC(C)C)OC(=O)C(C)(C)CNC2=O)cc1Cl
Weight loss (Mus musculus [7]): -18.4%
Weight loss (Mus musculus [8]): 10.5%
IC50 (CCRF-CEM): 0.004 nM
Weight loss (Mus musculus [9]): -19.5%
Death (Mus musculus [10]): 4
T/C (Mus musculus [11]): 14%
Death (Mus musculus [12]): 1
Death (Mus musculus [13]): 0

CNCC(=O)NCc1ccc([C@H](Cl)[C@H](O)[C@@H](C)[C@@H]2C/C=C/C(=O)N[C@H](Cc3ccc(OC)c(Cl)c3)C(=O)NCC(C)(C)C(=O)O[C@@H](CC(C)C)C(=O)O2)cc1
IC50 (CCRF-CEM): 0.04 nM

COc1ccc(C[C@H]2NC(=O)/C=C/C[C@@H]([C@H](C)/C=C/c3csc(C)n3)OC(=O)[C@H](CC(C)C)OC(=O)C(C)(C)CNC2=O)cc1Cl
IC50 (CCRF-CEM): 460 nM

COc1ccc(C[C@H]2NC(=O)/C=C/C[C@@H]([C@H](C)[C@H]3O[C@@H]3c3ccc(COC(=O)CNC(=O)OC(C)(C)C)cc3)OC(=O)[C@H](CC(C)C)OC(=O)C(C)(C)CNC2=O)cc1Cl
IC50 (CCRF-CEM): 0.0055 nM

COc1ccc(C[C@H]2NC(=O)/C=C/C[C@@H]([C@H](C)[C@@H](O)[C@@H](Cl)c3ccc(C)c(C)c3)OC(=O)[C@H](CC(C)C)OC(=O)C(C)(C)CNC2=O)cc1Cl
IC50 (CCRF-CEM): 0.6 nM

COc1ccc(C[C@H]2NC(=O)/C=C/C[C@@H]([C@H](C)/C=C/c3cccc(C)c3)OC(=O)[C@H](CC(C)C)OC(=O)C(C)(C)CNC2=O)cc1Cl
IC50 (CCRF-CEM): 25 nM

COc1cccc2c1C(=O)c1c(O)c3c(c(O)c1C2=O)C[C@@](O)(C(=O)CO)C[C@@H]3O[C@H]1C[C@H](N)[C@H](O)[C@H](C)O1 [DOXORUBICIN]
T/C (Mus musculus [14]): 16%
Weight loss (Mus musculus [15]): -12%
Death (Mus musculus [16]): 0
Log kill (Mus musculus [17]): 1.5

COc1ccc(C[C@H]2NC(=O)/C=C/C[C@@H]([C@H](C)[C@@H](O)[C@@H](Cl)c3ccc(OC(=O)C(C)(C)CN)cc3)OC(=O)[C@H](CC(C)C)OC(=O)C(C)(C)CNC2=O)cc1Cl
IC50 (CCRF-CEM): 0.79 nM

COc1ccc(C[C@H]2NC(=O)/C=C/C[C@@H]([C@H](C)[C@@H](O)[C@@H](Cl)c3ccc(COC(=O)C(C)(C)CN)cc3)OC(=O)[C@H](CC(C)C)OC(=O)C(C)(C)CNC2=O)cc1Cl
IC50 (CCRF-CEM): 0.004 nM

COc1ccc(C[C@H]2NC(=O)/C=C/C[C@@H]([C@H](C)[C@@H]3O[C@H]3c3ccc(CO)cc3)OC(=O)[C@H](CC(C)C)OC(=O)C(C)(C)CNC2=O)cc1Cl
IC50 (CCRF-CEM): 0.29 nM

COc1ccc(C[C@H]2NC(=O)/C=C/C[C@@H]([C@H](C)[C@H]3O[C@@H]3c3cc(C)ccc3C)OC(=O)[C@H](CC(C)C)OC(=O)C(C)(C)CNC2=O)cc1Cl
IC50 (CCRF-CEM): 2 nM
